Read-outs that look alike come from different tables or passages of the source.
Assays:
[1] = test system: A549 (human lung cancer) cells; assay: MTT antiproliferative assay, A549 cells; type: cell-based; details: read-out: IC50 A549
Summary of the method: (§1)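 Cancer cells were grown in RPMI 1640 with 10% FBS and 1% penicillin–streptomycin at 37 °C in humidified CO2. They were harvested with trypsin/EDTA and seeded at 8 × 10^3 cells per well. Cells were exposed to a concentration series in triplicate, with untreated wells as controls, for 72 h. MTT was then added for 4 h at 37 °C and formazan dissolved in DMSO (10 min, 37 °C, dark). Absorbance was read at 490 nm. IC50 is mean ± SD of 3–4 independent experiments.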

[2] = test system: SW480 (human colon cancer) cells; assay: MTT antiproliferative assay, SW480 cells; type: cell-based; details: read-out: IC50 SW480
Summary of the method: as §1

[3] = test system: MRC-5 (human fetal lung fibroblast cells); assay: MTT cytotoxicity assay, MRC-5 normal cells; type: cell-based; details: MRC5, 72 h, read-out: IC50 MRC-5
Summary of the method: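 Human fetal lung fibroblasts were harvested with trypsin/EDTA and seeded at 8 × 10^3 cells per well. They were treated in triplicate with a concentration series for 72 h, with untreated wells as controls. MTT was added for 4 h at 37 °C and formazan dissolved in DMSO. Absorbance was read at 490 nm. IC50 is mean ± SD of three independent replicates.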

A549 cells [4] = assay: Cell cycle analysis by PI staining and flow cytometry; type: cell-based, human; details: A549, 16.1 μM
Summary of the method: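 A549 cells (5 × 10^4) were pre-cultured for 16 h in high-glucose DMEM, then treated with 16.1 μM test compound for 24 h and 48 h. Cells were harvested with 0.25% trypsin, washed in PBS, and stained with propidium iodide plus 1 U RNase A. DNA content was measured by flow cytometry. Values are mean ± SD of three independent experiments, compared with control by one-way ANOVA and Tukey's test.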

A549 cells [5] = assay: Annexin V-FITC/PI apoptosis assay by flow cytometry; type: cell-based, human; details: A549, 16.1 μM
Summary of the method: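 A549 cells (1 × 10^5) were pre-cultured for 16 h, then exposed to 16.1 μM test compound for 24 h and 48 h. Cells were washed with PBS and 1× binding buffer, then stained with Annexin V-FITC for 15 min. After a further wash, PI was added in binding buffer and apoptosis rates were read by flow cytometry. Values are mean ± SD of three independent experiments, compared with untreated controls by one-way ANOVA and Tukey's test.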

A549 cells [6] = details: read-out: IC50 (A549); cited from earlier work
[7] = MTT, 72 h, mean ± SD of 3–4 independent replicates

| Molecule | IC50 ([1]; Homo sapiens, A549, 72 h) [µM] | IC50 ([2]; Homo sapiens, SW480, 72 h) [µM] | further results |
| --- | --- | --- | --- |
| N.N.[Cl][Pt][Cl] [Cisplatin, reference compound] |  |  | IC50 [1, 7]: 7.4 ± 1.6 µM |
| COc1cc(-c2nc3ccccc3n2Cc2cn(CC(=O)Nc3ccc(C)cc3)nn2)cc(OC)c1OC [Compound 9a, N-(p-Tolyl)-2-(4-((2-(3,4,5-trimethoxyphenyl)-1H-benzo[d]imidazol-1-yl)methyl)-1H-1,2,3-triazol-1-yl)acetamide] | 67.4 ± 3.4 | 77.2 ± 3.2 |  |
| COc1cc(-c2nc3ccccc3n2Cc2cn(CC(=O)Nc3ccccc3)nn2)cc(OC)c1OC [Compound 9b, N-Phenyl-2-(4-((2-(3,4,5-trimethoxyphenyl)-1H-benzo[d]imidazol-1-yl)methyl)-1H-1,2,3-triazol-1-yl)acetamide] | 114 ± 5 | 158 ± 7.8 |  |
| COc1cc(-c2nc3ccccc3n2Cc2cn(CC(=O)Nc3ccc(Br)cc3)nn2)cc(OC)c1OC [Compound 9d, N-(4-Bromophenyl)-2-(4-((2-(3,4,5-trimethoxyphenyl)-1H-benzo[d]imidazol-1-yl)methyl)-1H-1,2,3-triazol-1-yl)acetamide] | > 200 | > 200 |  |
| COc1ccc(NC(=O)Cn2cc(Cn3c(-c4cc(OC)c(OC)c(OC)c4)nc4ccccc43)nn2)cc1 [Compound 9j, N-(4-Methoxyphenyl)-2-(4-((2-(3,4,5-trimethoxyphenyl)-1H-benzo[d]imidazol-1-yl)methyl)-1H-1,2,3-triazol-1-yl)acetamide] | 57.6 ± 5.7 | 68.1 ± 2.2 |  |
| CCc1ccc(NC(=O)Cn2cc(Cn3c(-c4cc(OC)c(OC)c(OC)c4)nc4ccccc43)nn2)cc1 [Compound 9l, N-(4-Ethylphenyl)-2-(4-((2-(3,4,5-trimethoxyphenyl)-1H-benzo[d]imidazol-1-yl)methyl)-1H-1,2,3-triazol-1-yl)acetamide] | 50.3 ± 6.7 | 65.3 ± 1 |  |
| COc1cc(-c2nc3ccc(C)cc3[nH]2)cc(OC)c1OC [Compound I, 6-methyl-2-(3,4,5-trimethoxyphenyl)-1H-benzo[d]imidazole] |  |  | IC50 (A549 cells [6]): 39.4 µM |
| N-(2-Nitrophenyl)-2-(4-((2-(3,4,5-trimethoxyphenyl)-1H-benzo[d]imidazol-1-yl)methyl)-1H-1,2,3-triazol-1-yl)acetamide [Compound 9c] |  |  | IC50 [1, 7]: 23.5 ± 3.6 µM; IC50 [2, 7]: 22.5 ± 3.9 µM |

Now from value to molecule, other results behind:

| IC50 ([1]; Homo sapiens, A549, 72 h) [µM] | IC50 ([2]; Homo sapiens, SW480, 72 h) [µM] | Molecule | further results |
| --- | --- | --- | --- |
| 22.2 ± 4 | 30.4 ± 3.6 | COc1cc(-c2nc3ccccc3n2Cc2cn(CC(=O)Nc3ccccc3Cl)nn2)cc(OC)c1OC [Compound 9e, N-(2-Chlorophenyl)-2-(4-((2-(3,4,5-trimethoxyphenyl)-1H-benzo[d]imidazol-1-yl)methyl)-1H-1,2,3-triazol-1-yl)acetamide] | IC50 [3]: 105 ± 7.1 µM |
| 16.1 ± 1.1 | 19.7 ± 2.7 | COc1ccc(NC(=O)Cn2cc(Cn3c(-c4cc(OC)c(OC)c(OC)c4)nc4ccccc43)nn2)c(OC)c1 [Compound 9f, N-(2,4-Dimethoxyphenyl)-2-(4-((2-(3,4,5-trimethoxyphenyl)-1H-benzo[d]imidazol-1-yl)methyl)-1H-1,2,3-triazol-1-yl)acetamide] | IC50 [3]: 121 ± 6.7 µM; changes in the number of cells in the cell cycle phases compared to control (A549 cells [4]; 24 h): not significant; number of cells in the G2/M phase (A549 cells [4]; 48 h, non-significant decrease): 12.05%; number of cells in the S phase (A549 cells [4]; 48 h, p < 0.001 vs control): 33.04%; number of cells in the G0/G1 phase (A549 cells [4]; 48 h, p < 0.01 vs control): 54.91%; rate of early apoptosis (Q3) (A549 cells [5]; 24 h): 3.79%; rate of late apoptosis (Q2) (A549 cells [5]; 24 h): 1.63%; rate of early apoptosis (Q3) (A549 cells [5]; 48 h): 12.2%; rate of late apoptosis (Q2) (A549 cells [5]; 48 h): 4.01% |
| 31.5 ± 4.2 | 64.5 ± 3.3 | COc1cc(-c2nc3ccccc3n2Cc2cn(CC(=O)Nc3ccc(Cl)cc3Cl)nn2)cc(OC)c1OC [Compound 9g, N-(2,4-Dichlorophenyl)-2-(4-((2-(3,4,5-trimethoxyphenyl)-1H-benzo[d]imidazol-1-yl)methyl)-1H-1,2,3-triazol-1-yl)acetamide] |  |
| 32.5 ± 4.2 | 43.8 ± 2.5 | COc1cc(-c2nc3ccccc3n2Cc2cn(CC(=O)Nc3ccccc3[N+](=O)[O-])nn2)cc(OC)c1OC [Compound 9h, N-(2-Nitrophenyl)-2-(4-((2-(3,4,5-trimethoxyphenyl)-1H-benzo[d]imidazol-1-yl)methyl)-1H-1,2,3-triazol-1-yl)acetamide] |  |
| 29.3 ± 6.6 | 51.5 ± 4.6 | COc1cc(-c2nc3ccccc3n2Cc2cn(CC(=O)Nc3ccc(C)cc3C)nn2)cc(OC)c1OC [Compound 9i, N-(2,4-Dimethylphenyl)-2-(4-((2-(3,4,5-trimethoxyphenyl)-1H-benzo[d]imidazol-1-yl)methyl)-1H-1,2,3-triazol-1-yl)acetamide] |  |
| 37.9 ± 0.14 | 53.5 ± 6.4 | COc1cc(-c2nc3ccccc3n2Cc2cn(CC(=O)Nc3cccc(C)c3C)nn2)cc(OC)c1OC [Compound 9k, N-(2,3-Dimethylphenyl)-2-(4-((2-(3,4,5-trimethoxyphenyl)-1H-benzo[d]imidazol-1-yl)methyl)-1H-1,2,3-triazol-1-yl)acetamide] |  |
| 47.9 ± 2.7 | 72.3 ± 5.3 | COc1cc(-c2nc3ccccc3n2Cc2cn(CC(=O)NCc3ccccc3)nn2)cc(OC)c1OC [Compound 9m, N-Benzyl-2-(4-((2-(3,4,5-trimethoxyphenyl)-1H-benzo[d]imidazol-1-yl)methyl)-1H-1,2,3-triazol-1-yl)acetamide] |  |
| 20.3 ± 2 | 34.3 ± 3.1 | COc1cc(-c2nc3ccccc3n2Cc2cn(CC(=O)Nc3cccc(Cl)c3)nn2)cc(OC)c1OC [Compound 9n, N-(3-Chlorophenyl)-2-(4-((2-(3,4,5-trimethoxyphenyl)-1H-benzo[d]imidazol-1-yl)methyl)-1H-1,2,3-triazol-1-yl)acetamide] | IC50 [3]: 124.2 ± 0.4 µM |
| 48.9 ± 2.2 | 62.4 ± 3.7 | COc1cc(-c2nc3ccccc3n2Cc2cn(CC(=O)Nc3ccccc3F)nn2)cc(OC)c1OC [Compound 9o, N-(2-Fluorophenyl)-2-(4-((2-(3,4,5-trimethoxyphenyl)-1H-benzo[d]imidazol-1-yl)methyl)-1H-1,2,3-triazol-1-yl)acetamide] |  |
| 0.46 ± 0.02 | 0.59 ± 0.07 | COc1cccc2c1C(=O)c1c(O)c3c(c(O)c1C2=O)C[C@@](O)(C(=O)CO)C[C@@H]3O[C@H]1C[C@H](N)[C@H](O)[C@H](C)O1 [Doxorubicin, reference compound] | IC50 [3]: 0.39 ± 0.06 µM |

— PMC12506886 (RSC Advances, 2025)
